# Assay results reported in ChEMBL document CHEMBL4334486 (J Med Chem, 2019).
# Activity calls are given as the source filed them. The rule behind the calls is not given here.
# Legend:
# [1] = test system: Pseudomonas aeruginosa; test: Antimicrobial activity against Pseudomonas aeruginosa PAO1 assessed as inhibition of bacterial growth under Mueller-Hinton conditions without iron supplementation; type: functional
# Outline: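 Ciprofloxacin and deferoxamine serve as controls. MIC is taken as the highest dilution with visually clear wells.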
# [2] = test system: Pseudomonas aeruginosa; test: Antimicrobial activity against siderophore-producing Pseudomonas aeruginosa PAO1 assessed as inhibition of bacterial growth at 0.125 to 128 ug/mL under iron-supplemented succinate minimal medium in the presence of 50 uM of FeCl3; type: functional, organism-based
# Outline: (§1)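 Succinate minimal medium with FeCl3 at 8 μg/mL (50 μM), inoculated with the strain at 0.5 McFarland. Compound is added from 2-fold DMSO dilutions; DMSO alone is the growth control. Incubation is 24 h. OD600 gives growth, with cell-free baselines. Runs are at least duplicate, mean + SD; Mann−Whitney test, p<0.05.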
# [3] = test system: Pseudomonas aeruginosa; test: Antimicrobial activity against siderophore-deficient Pseudomonas aeruginosa PAD07 in siderophore-deficient PAD07 assessed as inhibition of bacterial growth at 0.0625 to 128 ug/mL incubated for 24 hrs under iron-supplemented succinate minimal medium in the presence of 50 uM of FeCl3; type: functional, organism-based; outline: as §1
# [4] = test system: Pseudomonas aeruginosa; test: Induction of fluorescent pyoverdine-1 siderophore production in siderophore-producing Pseudomonas aeruginosa PAO1 at 0.125 to 128 ug/mL incubated for 24 hrs under iron-supplemented succinate minimal medium in the presence of 50 uM of FeCl3; type: functional, organism-based
# Outline: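 PAO1 in succinate minimal medium with 8 μg/mL (50 μM) FeCl3, compound from DMSO dilutions. Plates are incubated 24 h at 35 °C. Iron-free pyoverdine is read by absorbance at 405 nm and by fluorescence (excitation 400 nm, emission 447 nm), with cell-free baselines. Runs are in duplicate at least twice, mean + SD.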
# [5] = molecular target: Fucose-binding lectin PA-IIL (Pseudomonas aeruginosa (strain ATCC 15692 / DSM 22644 / CIP 104116 / JCM14847 / LMG 12228 / 1C / PRS 101 / PAO1), UniProt Q9HYN5); test: Inhibition of Pseudomonas aeruginosa LecB by fluorescence polarization assay
# Sequence of Fucose-binding lectin PA-IIL (Q9HYN5 whole entry): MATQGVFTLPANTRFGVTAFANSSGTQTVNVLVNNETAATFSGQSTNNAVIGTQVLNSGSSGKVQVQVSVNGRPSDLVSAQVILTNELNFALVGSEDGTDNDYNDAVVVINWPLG
# [6] = molecular target: Fucose-binding lectin PA-IIL (Pseudomonas aeruginosa (strain ATCC 15692 / DSM 22644 / CIP 104116 / JCM14847 / LMG 12228 / 1C / PRS 101 / PAO1)) (UniProt Q9HYN5); test: Potency index, ratio of IC50 for Me-alpha-L-fucoside to IC50 for test compound for inhibition of Pseudomonas aeruginosa LecB by fluorescence polarization assay
# Sequence of Fucose-binding lectin PA-IIL (Pseudomonas aeruginosa (strain ATCC 15692 / DSM 22644 / CIP 104116 / JCM14847 / LMG 12228 / 1C / PRS 101 / PAO1)) (Q9HYN5 as listed by the source): as the sequence (Q9HYN5 whole entry) above
# [7] = test system: Pseudomonas aeruginosa; test: Antibiofilm activity against Pseudomonas aeruginosa PAO1 assessed as inhibition of biofilm formation incubated for 24 to 25 hrs at 50 uM by WST8 dye based Diggle-protocol method relative to control; type: functional
# Outline: (§2)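 Modified Diggle microtiter method. Medium is 0.25% (w/v) nutrient broth no. 2 containing compound. PAO1 is grown overnight in LB, washed, and inoculated normalized to OD600 of 1. Plates are incubated humid for 24−25 h at 37 °C and washed twice with water. Wells are then stained for 3 h at 37 °C with 0.5 mM WST-8 plus 20 μM phenazine ethosulfate. Supernatant absorbance is read at 450 nm to give viable biofilm cells.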
# [8] = test system: Pseudomonas aeruginosa; test: Antibiofilm activity against Pseudomonas aeruginosa PAO1 assessed as inhibition of biofilm formation incubated for 8 hrs at 20 uM by crystal violet based O'Toole method relative to control; type: functional; conditions: PAO1, 8 h
# Outline: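 O'Toole biofilm assay. PAO1 is grown in M63 minimal medium with 0.4% arginine and 1 mM MgSO4. Compound at 20 μM, or an equal volume of water as vehicle control, is added at inoculation. Incubation is 8 h at 37 °C. Growth is read at 550 nm on removed medium. Biofilm is stained with 0.1% crystal violet and quantified.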
# [9] = Toxicity in human CFBEdeltaF cells isolated from CF patient at 20 uM incubated for 24 hrs by LDH assay; type: cell-based
# Outline: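 CF bronchial epithelial CFBEΔF monolayers are treated with compound at 20 μM (water vehicle control) for 24 h. Cytotoxicity is measured as LDH released into the medium. Triton is the lysis reference.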
# [10] = test system: Pseudomonas aeruginosa; test: Antibiofilm activity against Pseudomonas aeruginosa PAO1 assessed as inhibition of biofilm formation incubated for 8 hrs at 20 uM by crystal violet based O'Toole method relative to control
# [11] = molecular target: Fucose-binding lectin PA-IIL (Pseudomonas aeruginosa (strain ATCC 15692 / DSM 22644 / CIP 104116 / JCM14847 / LMG 12228 / 1C / PRS 101 / PAO1)) (UniProt Q9HYN5); test: Potency index, ratio of IC50 for Me-alpha-D-mannoside to IC50 for test compound for inhibition of Pseudomonas aeruginosa LecB by fluorescence polarization assay
# [12] = test system: Pseudomonas aeruginosa; test: Antibiofilm activity against Pseudomonas aeruginosa PAO1 assessed as inhibition of biofilm formation incubated for 24 to 25 hrs at 20 uM by WST8 dye based Diggle-protocol method relative to control; type: functional; outline: as §2
# [13] = test system: Pseudomonas aeruginosa; test: Antibiofilm activity against Pseudomonas aeruginosa PAO1 assessed as inhibition of biofilm formation incubated for 24 to 25 hrs at 20 uM in presence of sub-inhibitory concentration of tobramycin by WST8 dye based Diggle-protocol method relative to control; type: functional, organism-based
# Outline: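 Diggle WST-8 biofilm method. PAO1 in 0.25% nutrient broth is exposed to compound at 20 μM mixed with tobramycin at 0.1 μM (subinhibitory). Incubation is 24−25 h at 37 °C. Washed wells are stained 3 h with 0.5 mM WST-8 and 20 μM phenazine ethosulfate. A450 of the supernatant is read.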
# [14] = test system: Pseudomonas aeruginosa; test: Toxicity in Pseudomonas aeruginosa PAO1 incubated for 24 to 25 hrs at 20 uM in presence of sub-inhibitory concentration of tobramycin by WST8 dye based Diggle-protocol method relative to control; type: organism-based; conditions: in vivo
# [15] = test system: Pseudomonas aeruginosa; test: Antimicrobial activity against Pseudomonas aeruginosa PAO1 assessed as inhibition of planktonic cells growth at >0.15 uM incubated for 24 to 25 hrs; type: functional, organism-based
# Outline: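 PAO1 inoculum from overnight LB culture, washed in 0.25% (w/v) nutrient broth no. 2, normalized to OD600 1 and added to the same broth containing the test compound. Incubation was 24−25 h at 37 °C in a humid environment. Planktonic growth was read from the supernatant: it was regrown in LB at 37 °C for 7−8 h and OD600 was compared with no-supernatant, or CFU were plated on LB agar.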
SMILES,MIC [1] [µg/mL],Activity [2],Activity [4],IC50 [5] [nM],inhibition at 20 µM [8] [%],Activity [9],further results
C[C@@H]1O[C@@H](OCc2cn(CCCCCC(=O)N(O)Cc3cn(CCCOc4c5cc(C(C)(C)C)cc4Cc4cc(C(C)(C)C)cc(c4OCCCn4cc(CN(O)C(=O)CCCCCn6cc(CO[C@@H]7O[C@@H](C)[C@@H](O)[C@@H](O)[C@@H]7O)nn6)nn4)Cc4cc(C(C)(C)C)cc(c4OCCCn4cc(CN(O)C(=O)CCCCCn6cc(CO[C@@H]7O[C@@H](C)[C@@H](O)[C@@H](O)[C@@H]7O)nn6)nn4)Cc4cc(C(C)(C)C)cc(c4OCCCn4cc(CN(O)C(=O)CCCCCn6cc(CO[C@@H]7O[C@@H](C)[C@@H](O)[C@@H](O)[C@@H]7O)nn6)nn4)C5)nn3)nn2)[C@@H](O)[C@H](O)[C@@H]1O,> 512,inactive,Dose-dependent effect,249,72,Non-Toxic,Activity [3]: inactive; Ratio IC50 [6]: 3.37; inhibition [7]: inactive; inhibition [10]: inactive
CC(C)(C)c1cc2c(OCCCn3cc(CN(O)C(=O)CCCCCn4cc(CO[C@H]5O[C@H](CO)[C@@H](O)[C@H](O)[C@@H]5O)nn4)nn3)c(c1)Cc1cc(C(C)(C)C)cc(c1OCCCn1cc(CN(O)C(=O)CCCCCn3cc(CO[C@H]4O[C@H](CO)[C@@H](O)[C@H](O)[C@@H]4O)nn3)nn1)Cc1cc(C(C)(C)C)cc(c1OCCCn1cc(CN(O)C(=O)CCCCCn3cc(CO[C@H]4O[C@H](CO)[C@@H](O)[C@H](O)[C@@H]4O)nn3)nn1)Cc1cc(C(C)(C)C)cc(c1OCCCn1cc(CN(O)C(=O)CCCCCn3cc(CO[C@H]4O[C@H](CO)[C@@H](O)[C@H](O)[C@@H]4O)nn3)nn1)C2,> 512,inactive,Dose-dependent effect,664,84,Non-Toxic,Ratio IC50 [11]: 236; inhibition at 50 µM [7]: 70%; inhibition at 20 µM [12]: 83%; inhibition [13]: Active; Activity [14]: Non-Toxic
C[C@@H]1O[C@@H](OCc2cn(CCCCCC(=O)NOCc3ccccc3)nn2)[C@@H](O)[C@H](O)[C@@H]1O,–,–,–,500,–,–,–
CC(C)(C)c1cc2c(OCCCn3cc(CN(O)C(=O)CCCCCn4cc(CO[C@H]5O[C@H](CO)[C@@H](O)[C@H](O)[C@H]5O)nn4)nn3)c(c1)Cc1cc(C(C)(C)C)cc(c1OCCCn1cc(CN(O)C(=O)CCCCCn3cc(CO[C@H]4O[C@H](CO)[C@@H](O)[C@H](O)[C@H]4O)nn3)nn1)Cc1cc(C(C)(C)C)cc(c1OCCCn1cc(CN(O)C(=O)CCCCCn3cc(CO[C@H]4O[C@H](CO)[C@@H](O)[C@H](O)[C@H]4O)nn3)nn1)Cc1cc(C(C)(C)C)cc(c1OCCCn1cc(CN(O)C(=O)CCCCCn3cc(CO[C@H]4O[C@H](CO)[C@@H](O)[C@H](O)[C@H]4O)nn3)nn1)C2,–,–,–,–,92,Non-Toxic,–
O=C(CCCCCn1cc(CO[C@H]2O[C@H](CO)[C@@H](O)[C@H](O)[C@@H]2O)nn1)NOCc1ccccc1,–,–,–,146000,–,–,–
NC[C@H]1O[C@H](O[C@H]2[C@H](O)[C@@H](O[C@H]3O[C@H](CO)[C@@H](O)[C@H](N)[C@H]3O)[C@H](N)C[C@@H]2N)[C@H](N)C[C@@H]1O,–,–,–,–,–,–,Activity [15]: Active
